Assay outcomes: PubChem, several laboratories
The list is not random: actives were taken first. Their share in the collection is about 3.7%.
MPTP inh: mitochondrial permeability transition pore inhibitors, primary screen, biochemical, isolated mouse mitochondria, absorbance. Ca2+ swelling absorbance, 30 min. inhibition, % at 10 µM. hit rate 1.4% among 360,000. AID 602449, 2012;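 active = inhibition of 50% or more, scaled per plate between neutral and stimulator controls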
aDG glyco act: activators of alpha-DG glycosylation, primary screen, uHTS, Pro5-aDG cells, AlphaScreen. activation, % at 10 µM. hit rate 0.22% among 360,000. alpha-DG glycosylation AlphaScreen (IIH6); 0% Pro5, 100% B10-LARGE cell signal;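 active = activation of at least 8% versus controls, or a plate z-score of at least 8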;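 also: Pro5 are CHO cells carrying HIG-tagged alpha-DG that lacks glycosylation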
procasp3 activ: activators of human procaspase-3 D3A mutant, primary screen, biochemical, absorbance, PC-3 D3A mutant, single concentration | Caspase-3 (Homo sapiens), P42574 | recombinant procaspase-3 D3A, Ac-DEVD-pNA absorbance 405 nm | activation, % at 8.5 µM | hit rate 0.11% among 330,000 | AID 463141, 2010;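 active = activation above the mean of all tested compounds plus 3 SD, cut at about 21% in these data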
Target sequence (P42574 whole entry D9A/D28A/D175A): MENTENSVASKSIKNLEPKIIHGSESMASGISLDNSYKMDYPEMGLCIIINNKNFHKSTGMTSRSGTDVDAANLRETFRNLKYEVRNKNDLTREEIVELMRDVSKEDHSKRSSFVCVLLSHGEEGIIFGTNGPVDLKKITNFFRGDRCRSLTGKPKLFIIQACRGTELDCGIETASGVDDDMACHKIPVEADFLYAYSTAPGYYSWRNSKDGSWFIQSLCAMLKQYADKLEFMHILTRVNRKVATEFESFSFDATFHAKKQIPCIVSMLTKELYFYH
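Compound: 8.5 µM single point, 0.8% DMSO / Material: Autoprocessing-dead procaspase-3 D3A mutant enzyme / Timing: 1 h preincubation plus 2 h reaction at 25 °C / Medium: Zinc-free HEPES/NaCl buffer with 0.01% Triton X-100 at pH 7.4 / Technique: 405 nm absorbance of p-nitroaniline, reads at 0 and 120 min / Repeats: one well per compound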
NR3A LBD binder: binders of NR3A ligand-binding domain, primary screen, biophysical, differential scanning fluorimetry, uHTS; Glutamate receptor ionotropic, NMDA 3A (GRIN3A) ligand-binding domain; NR3A LBD differential scanning fluorimetry, Tm shift; 0% = protein alone, 100% = glycine-bound protein; Tm shift relative to glycine control, % at 25 µM; hit rate 2.5% among 340,000; AID 1259313, 2017;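 active = melting temperature shift of at least 10% of the positive control shift, at one fixed dose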
procasp7 counter: procaspase-7 activators, primary screen, counter-screen for procaspase-3 activator project, biochemical, absorbance, HTS, human. Caspase-7 (Homo sapiens), P55210. recombinant procaspase-7, Ac-DEVD-pNA absorbance 405 nm; D23A/D198A/D206A triple mutant, cannot self-cleave; scale: DMSO 0, 5 µM enzyme 100. activation, % at 8.5 µM. hit rate 0.093% among 330,000. AID 463210, 2010;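 active = percent activation above the screen-wide mean plus 3 SD, cut at about 25% in these data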
Target sequence (P55210 whole entry D23A/D198A/D206A): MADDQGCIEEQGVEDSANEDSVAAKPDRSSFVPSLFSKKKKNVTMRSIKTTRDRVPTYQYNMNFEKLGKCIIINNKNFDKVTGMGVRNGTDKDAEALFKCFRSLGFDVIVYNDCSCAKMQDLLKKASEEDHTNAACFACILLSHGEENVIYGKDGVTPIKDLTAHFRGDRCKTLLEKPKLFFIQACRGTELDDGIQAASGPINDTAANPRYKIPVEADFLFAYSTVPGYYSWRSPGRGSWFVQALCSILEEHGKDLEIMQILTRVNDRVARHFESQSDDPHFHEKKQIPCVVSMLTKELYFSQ
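Replicates: singlicate. Assay system: Procaspase-7 triple mutant (PC-7 D3A). Signal: 405 nm absorbance of p-nitroaniline. Times: 1 h preincubation, 2 h reaction. Buffer or medium: Zinc-free HEPES pH 7.4 with 300 mM NaCl, 0.01% Triton X-100. Also added: DEVD-pNA substrate. Benchmarks: DMSO wells as 0%, DMSO with 5 µM added PC-7 as 100%.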
Large screens that a line does not name were inactive.

O=C(Nc1ccc(Br)c(Cl)c1)c1ccco1	none
CCOc1cc(S(=O)(=O)Nc2ccc(Cl)cn2)ccc1F	NR3A LBD binder 11
O=C(O)C(Cc1ccccc1)N1C(=O)/C(=C/c2cccc3ccccc23)SC1=S (configuration not stated)	none (no result: MPTP inh, aDG glyco act, NR3A LBD binder)
Cc1ccc(CSc2nnc(-c3ccc(NS(=O)(=O)c4ccccc4)cc3)o2)cc1	NR3A LBD binder 16.3
O=C(NNC(=O)c1ccccc1-c1ccccc1C(=O)O)c1ccccc1	none
CCNc1nc(NCC)nc(N/N=C/c2ccc(O)c(O)c2)n1	none
COCCCNc1ccn2nc(-c3ccc(Cl)cc3)cc2n1	none (no result: procasp3 activ, NR3A LBD binder, procasp7 counter)
CC1(C)CC(=O)C2=C(C1)OC1=C(C(=O)CC(C)(C)C1)C2c1cc([N+](=O)[O-])cc([N+](=O)[O-])c1O	none
Nc1ccc2nc(-c3cccc(-c4nc5ccc(N)cc5[nH]4)n3)[nH]c2c1	none
COC(=O)c1cnn(-c2ccc(C)c(C)c2)c1-n1cccc1	NR3A LBD binder 11
CC(=O)Nc1sc(NC(=O)c2ccccc2)nc1-c1cccs1	NR3A LBD binder 18
Cc1cccc(-c2oc3ccc(-c4ccc5c(c4)OCO5)cc3c2/C=C/c2ccc(N)cc2)c1	aDG glyco act 8.1
CC(C)(C)C1CCC(=NNc2ccc(S(N)(=O)=O)cc2[N+](=O)[O-])CC1 (configuration not stated)	NR3A LBD binder 16.5
O=C(Nc1ccc(NC(=O)c2ccc([N+](=O)[O-])o2)cc1Cl)c1ccco1	NR3A LBD binder 22
COc1ccc(-c2nnc(-c3cc4ccccc4oc3=O)o2)cc1	none
COc1ccc(/C=N/Nc2nc(NCc3ccco3)nc(Nc3ccc(OC)cc3)n2)cc1	NR3A LBD binder 17.8
Cc1cc([N+](=O)[O-])ccc1-c1ccc(/C=N/NC(=O)c2ccc(Br)o2)o1	NR3A LBD binder 26.6
CCCOc1ccc(-c2c(C(=O)N/N=C/c3ccc(OC)cc3)nnn2-c2nonc2N)cc1	NR3A LBD binder 10
Nc1c(C(=O)Nc2ccccc2)c2nc3ccccc3nc2n1-c1ccc(O)cc1	NR3A LBD binder 21
Cc1ccccc1C(=O)Nc1ccnn1C1CCN(C(=O)C2CCOC2)CC1 (configuration not stated)	none
C[C@H]1CN([C@@H](C)CO)C(=O)c2cc(C#Cc3ccccn3)cnc2O[C@@H]1CN(C)Cc1ccccc1	none (no result: procasp3 activ, NR3A LBD binder, procasp7 counter)
Cc1ccc(NC2=CC(=O)CC(C)(C)C2)cc1Cl	none
CCOC(=O)c1sc(NC(=O)c2c(CC)noc2C)nc1C	NR3A LBD binder 19
COc1ccc(/C=C2/C(=O)C(C)(C(C)C)CCC2C)cc1 (configuration not stated)	NR3A LBD binder 10
Oc1cccc(C2c3[nH]c4ccccc4c3CCN2Cc2ccc3c(c2)CCO3)c1 (configuration not stated)	NR3A LBD binder 11
C#CCOCCOCCOCCNc1nc(N2CCN(C(=O)CCCCCCCCCCNC(=O)[C@H]([C@@H](C)CC)n3cc(CCCCN=C(N)N)nn3)CC2)nc(N2CCN(C(=O)CCCCCCCCCCNC(=O)[C@H](CO)n3cc(CCCCCN)nn3)CC2)n1	NR3A LBD binder 17.0
Cn1cnc2c1c(=O)n(Cc1ccc(Cl)cc1Cl)c(=O)n2C	none
O=C1Nc2cccc3c2N(CCC3)C2=C1CCC2	none (no result: procasp3 activ, NR3A LBD binder, procasp7 counter)
CCC(=NNc1ccc([N+](=O)[O-])cc1[N+](=O)[O-])c1ccccc1	none (no result: procasp3 activ, NR3A LBD binder, procasp7 counter)
COc1ccc(NC(=O)c2cc(-c3cc(Cl)ccc3OC)n[nH]2)cc1OC	none (no result: procasp3 activ, NR3A LBD binder, procasp7 counter)
Cc1nc2ccc(Cl)cc2nc1C	none
Cc1ncc(CO)c(/C=N/Nc2cccc(Cl)n2)c1O	NR3A LBD binder 15
O=C(Nc1ccc(Br)cc1)c1cccc(-n2cnnn2)c1	NR3A LBD binder 39
O=C(O)/C=C1\NC(=O)c2ccccc21	none
Cc1ccc(OCC(=O)Nc2cccc(S(=O)(=O)NC3=NCCCCC3)c2)cc1C	none
O=C(CCC1CCN(Cc2nccs2)CC1)Nc1ccccc1	none (no result: procasp3 activ, NR3A LBD binder, procasp7 counter)
O=C(COc1cccc(NC(=O)c2ccccc2)c1)c1ccccc1	none
Cc1ccc(/C=C2\SC(=S)N(C(Cc3ccccc3)C(=O)O)C2=O)cc1 (configuration not stated)	NR3A LBD binder 24
Cc1ccc(S(=O)(=O)N(CC(=O)N2CCC(C)CC2)Cc2ccccc2F)cc1	NR3A LBD binder 13
COC(=O)[C@@]12C[C@@H](CC(=O)N3CCCC3)C(=O)N(CCc3ccc(OC)c(OC)c3)C1=CCC(C)(C)C2	none (no result: procasp3 activ, NR3A LBD binder, procasp7 counter)
Cc1cccc(NC(=S)NNc2cccc(Cl)c2)c1	none
CCOC(=O)C1=CC[C@]2(C)c3c(c4ccccc4n3C)C(=O)C1N2C	none
O=C(/C=C/[C@H]1O[C@@H](n2cnc3c(NC(=O)c4ccccc4)ncnc32)[C@H](O)[C@@H]1O)NCC1CCCCC1	none (no result: procasp3 activ, NR3A LBD binder, procasp7 counter)
Cc1ccc(NC(=S)N(Cc2cccc(Br)c2)CC2CCC(C(=O)O)CC2)cc1 (configuration not stated)	NR3A LBD binder 13.4
COc1cccc(OC)c1C(=O)Nc1ccc2c(c1)Cc1ccccc1-2	none
S=C(NCc1ccc2[nH]c3c(c2c1)CCCC3)Nc1ccccc1Cl	NR3A LBD binder 11.3
COc1ccc(-c2cc3ccc(O)cc3oc2=O)cc1OC	none
O=C(CNc1ccc2ccccc2c1)N/N=C/c1ccc([N+](=O)[O-])o1	aDG glyco act 9.8
Cc1ccc2nc(Cl)cc(=O)n2c1	none (no result: procasp3 activ, procasp7 counter)
COCCNC(=O)C[C@H]1C[C@H]2c3cc(NS(=O)(=O)c4ccc(F)cc4)ccc3O[C@H]2[C@H](CO)O1	none (no result: procasp3 activ, NR3A LBD binder, procasp7 counter)
CC(=O)Nc1cccc(C(=O)/C=C/c2ccc(N(C)C)cc2)c1	NR3A LBD binder 18
COc1ccc(NC(=O)Cn2c(=O)n(CC(=O)NCc3ccco3)c(=O)c3ccccc32)cc1	none
COc1ccc(C2CC(c3cccc(Br)c3)=NN2c2ccc(S(N)(=O)=O)cc2)cc1 (configuration not stated)	NR3A LBD binder 27
Cc1cccc(C(=O)Nc2cccc(C(=O)N/N=C/c3ccncc3)c2)c1	none
O=C(COC(=O)c1c(Cl)cccc1Cl)Nc1ccccc1Br	NR3A LBD binder 14.8
COc1ccc(S(=O)(=O)NNC(=O)c2cc3cc4ccccc4nc3s2)cc1	NR3A LBD binder 29
NC(=S)N/N=C\c1ccccc1OCc1ccccc1	none
O=C(NCc1csc2ccc(Cl)cc12)Nc1cccc2ccccc12	none
CC1CC(CCC(=O)NC(=S)Nc2ccc(Cl)cn2)C(=O)O1 (configuration not stated)	NR3A LBD binder 16
Cc1ccc(S(=O)(=O)Nc2ccc(C(=O)NCc3ccccn3)cc2)cc1	NR3A LBD binder 13.1
